Assays:
[1] = biological target: dopamine transporters (DAT) (Rattus norvegicus, UniProt P23977); assay: Release assay at DAT, [3H]MPP+ preloaded rat brain synaptosomes; type: biochemical; settings: (EC50 at DAT)^−1/(EC50 at SERT)^−1; higher value indicates greater DAT selectivity
Outline: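 Male Sprague-Dawley rat (250–300 g) brain synaptosomes. DAT substrate was 9 nM [3H]MPP+ and SERT substrate 5 nM [3H]5-HT. Buffers held 1 μM reserpine, with unlabelled blockers of competing transporters. Synaptosomes were preloaded for 1 h in Krebs-phosphate buffer, then added to test compound. Filtration stopped release, and retained radioactivity was counted. The ratio comes from dose-response EC50s; N = 3–4, triplicate.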

[2] = biological target: 5-HT transporters (SERT) (Rattus norvegicus, UniProt P31652); assay: Release assay at SERT, [3H]5-HT preloaded rat brain synaptosomes; type: biochemical; settings: for releasing efficacy at SERT (in words): rat brain tissue
Outline: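 Synaptosomes came from male Sprague-Dawley rat (250–300 g) brains after CO2 euthanasia. They were preloaded to steady state (1 h) with 5 nM [3H]5-HT in Krebs-phosphate buffer containing 1 μM reserpine, plus unlabelled blockers for the other transporters. Preloaded synaptosomes were added to test compound dilutions, and release was stopped by vacuum filtration. Retained radioactivity was measured by scintillation counting. Dose-response; mean ± SD, N = 3–4, triplicate.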

[3] = biological target: SERT (Rattus norvegicus, UniProt P31652); assay: Uptake blocking at SERT; type: biochemical; settings: subsequent experiments, data not shown
[4] = cis to trans isomerization in solution; type: physicochemical; settings: acetonitrile only

Chain of dopamine transporters (DAT) (P23977 whole entry): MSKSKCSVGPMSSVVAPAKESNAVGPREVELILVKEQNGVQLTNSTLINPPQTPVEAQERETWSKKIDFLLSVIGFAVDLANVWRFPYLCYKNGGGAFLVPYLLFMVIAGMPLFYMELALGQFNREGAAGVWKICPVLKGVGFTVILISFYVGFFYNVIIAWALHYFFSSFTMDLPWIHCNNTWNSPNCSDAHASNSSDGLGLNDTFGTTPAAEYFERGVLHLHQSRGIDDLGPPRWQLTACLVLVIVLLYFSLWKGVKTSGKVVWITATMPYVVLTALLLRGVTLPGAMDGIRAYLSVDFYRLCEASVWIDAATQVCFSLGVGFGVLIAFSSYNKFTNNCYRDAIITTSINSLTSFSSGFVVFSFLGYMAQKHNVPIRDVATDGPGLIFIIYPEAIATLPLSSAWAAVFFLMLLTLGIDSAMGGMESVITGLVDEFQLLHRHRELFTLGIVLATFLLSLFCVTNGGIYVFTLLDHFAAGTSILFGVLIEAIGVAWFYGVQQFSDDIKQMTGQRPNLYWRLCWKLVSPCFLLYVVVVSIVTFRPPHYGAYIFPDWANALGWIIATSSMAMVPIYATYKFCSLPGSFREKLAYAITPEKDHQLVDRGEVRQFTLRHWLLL
Chain of 5-HT transporters (SERT) (P31652 whole entry): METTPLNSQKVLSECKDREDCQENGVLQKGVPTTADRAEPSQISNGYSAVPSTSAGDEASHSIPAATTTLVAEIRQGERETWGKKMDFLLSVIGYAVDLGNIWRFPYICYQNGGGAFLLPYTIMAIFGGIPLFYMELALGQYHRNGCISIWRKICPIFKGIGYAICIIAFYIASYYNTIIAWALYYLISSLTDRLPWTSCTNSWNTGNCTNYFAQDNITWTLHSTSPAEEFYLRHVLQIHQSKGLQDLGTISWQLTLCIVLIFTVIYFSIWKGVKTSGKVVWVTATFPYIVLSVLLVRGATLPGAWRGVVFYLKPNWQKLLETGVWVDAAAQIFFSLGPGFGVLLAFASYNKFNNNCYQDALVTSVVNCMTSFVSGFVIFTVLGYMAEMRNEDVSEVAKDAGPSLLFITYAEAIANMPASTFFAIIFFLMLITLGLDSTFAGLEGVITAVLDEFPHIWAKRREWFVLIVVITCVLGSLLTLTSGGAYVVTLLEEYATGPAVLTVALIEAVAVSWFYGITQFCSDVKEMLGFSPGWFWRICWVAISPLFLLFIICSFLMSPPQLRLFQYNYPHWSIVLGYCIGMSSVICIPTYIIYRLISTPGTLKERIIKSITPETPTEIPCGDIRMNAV
Chain of SERT (P31652 whole entry): as above

Structure (SMILES) | DAT/SERT ratio [1] | releasing efficacy at SERT (in words) [2] | maximal release at SERT ([2]; efficacy, % of maximal release) [%] | uptake blocker efficacy at SERT [3] | cis to trans isomerization [4]
Cc1ccc([C@H]2OC(N)=N[C@H]2C)cc1 (relative stereo) [Cis-DMAR, cis-4,4′-dimethylaminorex] | 1.6 | fully efficacious releasing agents | – | – | –
Cc1ccc([C@@H]2OC(N)=N[C@H]2C)cc1 (relative stereo) [Trans-DMAR, trans-4,4′-dimethylaminorex] | 2.5 | partial releasing activity | 75 | fully efficacious as an uptake blocker | –
CNC(C)Cc1ccc2c(c1)OCO2 (single isomer, unassigned; (+)) [(+)-MDMA, (+)-3,4-methylenedioxymethamphetamine] | 0.6 | – | – | – | –
C[C@@H]1N=C(N)O[C@@H]1c1ccc2c(c1)OCO2 (racemic) [Cis-MDMAR, (±)-cis-3′,4′-Methylenedioxy-4-methylaminorex] | 4.3 | fully efficacious releasing agents | – | – | Isomerization did not occur
C[C@@H]1N=C(N)O[C@H]1c1ccc2c(c1)OCO2 (racemic) [Trans-MDMAR, (±)-trans-3′,4′-Methylenedioxy-4-methylaminorex] | 2.0 | fully efficacious releasing agents | – | – | –

— publication PMC5331736 (Drug testing and analysis, 2014)
